Screening data: PubChem BioAssay, several laboratories
CRFBP-R2 agonist = agonists of human CRF-binding protein/CRF-R2 receptor complex | HEK293 CRF-R2/CRF-BP, calcium dye fluorescence (FLIPR); percent of saturating CRF peptide response | activation, % at 13.2 µM | hit rate 0.46% among 350,000;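 active = activation of at least 50%, plus an integration ratio under a set limit after plate pattern correction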
KLK7 zymogen act = proKLK7 (human) activation, primary screen. hit rate 0.9% among 370,000. activation, % at 7 µM. purified proKLK7, EDANS-DABCYL substrate fluorescence; 100% is mature enzyme control, 0% vehicle. AID 652039;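 active = activation above the mean of all tested compounds plus 3 SD, computed per campaign excluding outliers beyond control limits, cut at about 13% in these data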
DDE Tn6 FP inh = disrupts Tn6 cyclic peptide binding to fibrin D-Dimer-E complex; AID 720509; P02675; hit rate 0.21% among 370,000; Fibrin DD(E) TRITC-Tn6 fluorescence polarization displacement; inhibition, % at 8.3 µM;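 active = inhibition above a per-campaign cutoff: mean of compounds within control limits plus 3 SD, cut at about 15% in these data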
Target sequence (P02675 whole entry, looked up): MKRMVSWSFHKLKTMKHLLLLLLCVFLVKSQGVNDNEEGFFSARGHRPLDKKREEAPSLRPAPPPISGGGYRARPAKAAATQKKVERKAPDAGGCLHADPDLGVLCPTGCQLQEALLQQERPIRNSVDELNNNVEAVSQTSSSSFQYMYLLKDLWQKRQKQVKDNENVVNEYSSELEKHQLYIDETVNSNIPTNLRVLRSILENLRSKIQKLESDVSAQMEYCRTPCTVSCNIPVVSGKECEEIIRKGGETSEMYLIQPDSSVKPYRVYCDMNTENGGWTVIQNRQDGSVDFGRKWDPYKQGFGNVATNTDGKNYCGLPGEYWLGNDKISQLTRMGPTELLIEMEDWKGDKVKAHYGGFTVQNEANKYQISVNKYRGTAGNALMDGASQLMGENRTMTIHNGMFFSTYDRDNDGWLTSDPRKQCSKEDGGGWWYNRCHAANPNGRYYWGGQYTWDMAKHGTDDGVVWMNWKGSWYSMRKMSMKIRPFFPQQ
DDE Tn7 FP inh = disrupts Tn7 cyclic peptide binding to fibrin D-Dimer-E complex | FP displacement of FITC-Tn7 peptide from fibrin DD(E); 0% = median of compound wells per plate | inhibition, % at 8.3 µM | hit rate 0.13% among 370,000;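 active = inhibition above the mean of compounds falling within the control limits plus 3 SD of them, cut at about 14% in these data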
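Test system: human clot-derived fibrin DD(E) complex / Quantity: 2 µM final DD(E) protein / Incubation: 10 min plus 3 h, room temperature / Measured by: fluorescence polarization / Benchmarks: high control of 10 µM Aha-Tn7 peptide / Replicates: singlicate testing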
CRFR2-BP antag = CRF-BP/CRF-R2 complex antagonism; inhibition, % at 11.8 µM; AID 588475; hit rate 0.59% among 350,000; HEK293 CRF-R2/CRF-BP, CRF-induced calcium fluorescence;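 active = inhibition of the ligand-induced calcium signal above about 50% at the single tested concentration, limit read from the data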
NRP1-CendR mod = NRP-1/CendR interaction modulation. O14786. FAM-RPARPAR peptide binding to NRP-1, fluorescence polarization. inhibition, % at 25 µM. hit rate 0.85% among 360,000;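 active = inhibition or corrected inhibition above about 18%, plus a signal ratio from 0.5 to 1.5, limit read from the data, passing the limit was not always enough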
Of the large screens only hits and unclear results are named; the others gave an inactive call. Compounds with a hit are over-represented: about 2.9% of the library has one in this group of screens.

O=S(=O)(NC1CCCCC1N1CCOCC1)c1ccc(Cl)cc1 (stereo not drawn)	CRFBP-R2 agonist 133
O=C(Nc1ccccn1)c1ccc2c(c1)S(=O)(=O)c1ccccc1C2=O	none
Cc1noc(/C=C/c2ccc(-c3ccccc3Cl)o2)c1[N+](=O)[O-]	CRFBP-R2 agonist 205 (no result: KLK7 zymogen act, DDE Tn6 FP inh, DDE Tn7 FP inh)
CC(C)(C)N(NC(=O)Nc1ccccc1)C(=O)c1ccccc1Cl	NRP1-CendR mod 25.4
S=c1[nH]c2ccccc2n2c(=S)[nH]nc12	CRFR2-BP antag 55
O=C1c2ccccc2S(=O)(=O)c2cc(C(=O)N(c3ccccn3)c3ccccn3)ccc21	CRFBP-R2 agonist 173
COC(=O)C1=C(C)N(C)C(=NCc2cc(OC)c(OC)c(OC)c2)NC1c1cccc(C(F)(F)F)c1 (stereo not drawn)	none (no result: CRFBP-R2 agonist, CRFR2-BP antag, NRP1-CendR mod)
Cc1cc(N)c(C)c([N+](=O)[O-])c1C	NRP1-CendR mod 31
COC(=O)C1CN(Cc2cn(CCC3OCCO3)nn2)CCS(=O)(=O)N1Cc1ccc(OC)cc1 (stereo not drawn)	none (no result: CRFBP-R2 agonist, CRFR2-BP antag, NRP1-CendR mod)
CN(C)c1ccc(N=Cc2nc(-c3ccccc3)oc2O)cc1	CRFBP-R2 agonist 161
CCN(CCCn1c(=S)[nH]c2ccc(N3CCOCC3)cc2c1=O)c1ccccc1	none
CC1CCCN(C(=O)c2ccc3c(c2NCCO)C(=O)c2ccccc2C3=O)C1 (stereo not drawn)	NRP1-CendR mod 18.8
O=S1(=O)c2ccc(N3CCC[C@@H]3CO)cc2O[C@H]2CCN1C2	none (no result: CRFBP-R2 agonist, CRFR2-BP antag, NRP1-CendR mod)
COC(=O)c1cc2ccc(OC)c(OC)c2c(=O)s1	NRP1-CendR mod 27
CC(=O)Nc1cccc(C(C)C2=CCCCC2)c1 (stereo not drawn)	none (no result: CRFBP-R2 agonist, CRFR2-BP antag, NRP1-CendR mod)
COc1ccc(/C(O)=C2/C(=O)C(=O)N(CCN(C)C)C2c2cccnc2)cc1C (stereo not drawn)	CRFBP-R2 agonist 94
CC(=O)Nc1nnc(SCC(=O)NC(C)(C)C)s1	none
COc1cccc(C(=O)Nc2ccc(C3CC3(Cl)Cl)cc2)c1 (stereo not drawn)	NRP1-CendR mod 20.6
Cc1ccc(C2CN(C)C3(C(=O)Nc4ccccc43)C23COc2ccccc2C3=O)cc1 (stereo not drawn)	NRP1-CendR mod 40
O=C1C(C2=C(O)c3ccccc3C2=O)=Nc2ccccc21	NRP1-CendR mod 39
C[C@@H]1O[C@@H](n2c3ccc(Cl)cc3c3ccc4c5cc(Cl)ccc5[nH]c4c32)[C@H](O)[C@H](O)[C@H]1O	none (no result: CRFBP-R2 agonist, CRFR2-BP antag, NRP1-CendR mod)
COc1ccc(-c2cc(-c3nnc(SCC(=O)N4CCOCC4)n3N)[nH]n2)cc1	none (no result: CRFBP-R2 agonist, CRFR2-BP antag, NRP1-CendR mod)
O=C1NC(Cc2c[nH]c3ccccc23)C(=O)N1Cc1cccc2ccccc12 (stereo not drawn)	CRFR2-BP antag 51
O=C(NCCCO)C(=O)Nc1cc2c3c(c1)CCN3C(=O)CC2	CRFR2-BP antag 78.0
COc1ccc(-c2ccc(OC)c([C@H]3[C@H]4C=CC[C@@H](C)[C@@H]4C(=O)N3Cc3ccccc3)c2)cc1C	NRP1-CendR mod 29
COc1cccc(CN(C)C(=O)c2cccc(S(=O)(=O)N3CCN(c4ccc(F)cc4)CC3)c2)c1OC	none
CC(=O)c1ccc(N2CCN(C(=O)c3ccc(-c4ccccc4)cc3)CC2)cc1	none
O=C1C(C=NCCN2CCOCC2)=C(O)c2ccccc21	NRP1-CendR mod 27
CCOc1ccc(-n2c(SCC(=O)c3ccccc3Cl)nnc2-c2ccncc2)cc1	none (no result: CRFBP-R2 agonist, CRFR2-BP antag, NRP1-CendR mod)
Brc1ccc(-c2noc(CCc3ccccc3)n2)o1	CRFR2-BP antag 61.2
Cc1ccc(Nc2nc(-c3c(C)nc4ccccn34)cs2)cc1	CRFR2-BP antag 65.9
COc1cc(NC(=O)C2CCN(c3nnc(-n4cccc4)s3)CC2)cc(OC)c1	none (no result: CRFBP-R2 agonist, CRFR2-BP antag, NRP1-CendR mod)
Cc1nc(-c2ccncc2)nc(NCCNc2ccc(C(F)(F)F)cn2)c1Cl	CRFR2-BP antag 118
COc1ccc(NC(=O)CSc2nnc(CNC(=O)c3ccco3)o2)c(OC)c1	none
N#Cc1c(C(F)(F)F)cc(-c2ccc(Cl)c(Cl)c2)nc1SCCN1CCOCC1	none (no result: KLK7 zymogen act, DDE Tn6 FP inh, DDE Tn7 FP inh)
COc1ccccc1NC(=O)N(Cc1ccco1)Cc1cc2cccc(C)c2[nH]c1=O	NRP1-CendR mod 26
